Results taken from ChEMBL document CHEMBL2016469, “Synthesis and evaluation of 1-(substituted)-3-prop-2-ynylureas as antiangiogenic agents” (Bioorg Med Chem Lett, 2012).
The source made the active and inactive calls. The rule behind the calls is not given here.

Tests used:
[1] = tested on: HUVEC; experiment: Angiogenic activity in HUVEC assessed as induction of tube formation at 12.5 nM after 24 hrs by hematoxylin staining analysis; format: functional, cell-based; conditions: Homo sapiens
[2] = tested on: HUVEC; experiment: Cytotoxicity against HUVEC after 48 hrs by MTT assay; format: cell-based; conditions: Homo sapiens
Summary of the method: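 MTT assay. HeLa and MCF-7 were tested at 1 and 100 μM. HUVEC cytotoxicity was measured the same way as for HeLa and MCF-7, to define non-cytotoxic doses for the tube-formation work. IC50 values taken as means of three independent experiments.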

[3] = tested on: MCF7; experiment: Cytotoxicity against human MCF7 cells after 48 hrs by MTT assay; format: functional, cell-based; conditions: MCF7, 48 h
[4] = tested on: A-431; experiment: Cytotoxicity against human A431 cells over expressing EGFR after 48 hrs by MTT assay; format: functional, cell-based; conditions: A-431, 48 h
[5] = tested on: HUVEC; experiment: Cytotoxicity against HUVEC at 12.5 nM after 48 hrs by MTT assay; format: cell-based; conditions: human, 0.0125 µM
[6] = Cytotoxicity against human EAhy926 cells after 48 hrs by MTT assay; format: functional, cell-based; conditions: EA.hy 926, 48 h
[7] = tested on: HeLa; experiment: Cytotoxicity against human HeLa cells after 48 hrs by MTT assay; format: functional, cell-based
[8] = tested on: K562; experiment: Cytotoxicity against human K562 cells; format: functional, cell-based
[9] = tested on: HUVEC; experiment: Ratio of IC50 for cytotoxicity in HUVEC to EC50 for antiangiogenic activity in HUVEC; format: functional, Homo sapiens
Summary of the method: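 Ratio of HUVEC cytotoxic IC50 (MTT) to antiangiogenic ED50 from the HUVEC tube-formation assay.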

[10] = tested on: HUVEC; experiment: Antiangiogenic activity in HUVEC assessed as suppression of tube formation at 6.25 uM after 24 hrs by hematoxylin staining analysis; format: functional; conditions: Homo sapiens
[11] = target: Vascular endothelial growth factor receptor 2 (Homo sapiens) (UniProt P35968); experiment: Inhibition of human recombinant VEGFR2 expressed in insect cells using Ulight-CAGAGAIETDKEYYTVKD as substrate at 1 uM after 60 mins by fluorescence assay
Summary of the method: (§1)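 In vitro kinase assay against FGFR1, PDGFRβ or VEGFR2 with test compound at 1 μM. Read-out is the level of phosphorylation of a tyrosine kinase-specific ligand peptide substrate.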

[12] = tested on: HUVEC; experiment: Antiangiogenic activity in HUVEC assessed as suppression of tube formation after 24 hrs by hematoxylin staining analysis; format: functional, cell-based; conditions: Homo sapiens
[13] = target: Fibroblast growth factor receptor 1 (Homo sapiens) (UniProt P11362); experiment: Inhibition of human recombinant FGFR1 expressed in insect cells using Ulight-CAGAGAIETDKEYYTVKD as substrate at 1 uM after 60 mins by fluorescence assay; summary of the method: as §1
[14] = target: Platelet-derived growth factor receptor beta (Homo sapiens) (UniProt P09619); experiment: Inhibition of human recombinant PDGFR-beta expressed in insect cells using Ulight-Poly GAT[EAY(1:1:1)]n as substrate at 1 uM after 60 mins by fluorescence assay; summary of the method: as §1
[15] = tested on: HeLa; experiment: Cytotoxicity against human HeLa cells at 100 uM after 48 hrs by MTT assay; format: functional; conditions: read-out: GI
Summary of the method: (§2)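 MTT cytotoxicity screen against HeLa or MCF-7 cells at a single test concentration of 100 μM (screen also included 1 μM).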

[16] = tested on: MCF7; experiment: Cytotoxicity against human MCF7 cells at 100 uM after 48 hrs by MTT assay; format: functional; conditions: MCF7, 48 h, read-out: GI; summary of the method: as §2
[17] = tested on: HUVEC; experiment: Antiangiogenic activity in HUVEC assessed as suppression of tube formation at 25 nM after 24 hrs by hematoxylin staining analysis; format: functional; conditions: Homo sapiens
[18] = tested on: MDA-MB-231; experiment: Cytotoxicity against human MDA-MB-231 cells; format: functional, cell-based
[19] = Homo sapiens, HeLa, 48 h, read-out: IC50

Sequence of Fibroblast growth factor receptor 1 (Homo sapiens) (P11362 22-822 limits assumed): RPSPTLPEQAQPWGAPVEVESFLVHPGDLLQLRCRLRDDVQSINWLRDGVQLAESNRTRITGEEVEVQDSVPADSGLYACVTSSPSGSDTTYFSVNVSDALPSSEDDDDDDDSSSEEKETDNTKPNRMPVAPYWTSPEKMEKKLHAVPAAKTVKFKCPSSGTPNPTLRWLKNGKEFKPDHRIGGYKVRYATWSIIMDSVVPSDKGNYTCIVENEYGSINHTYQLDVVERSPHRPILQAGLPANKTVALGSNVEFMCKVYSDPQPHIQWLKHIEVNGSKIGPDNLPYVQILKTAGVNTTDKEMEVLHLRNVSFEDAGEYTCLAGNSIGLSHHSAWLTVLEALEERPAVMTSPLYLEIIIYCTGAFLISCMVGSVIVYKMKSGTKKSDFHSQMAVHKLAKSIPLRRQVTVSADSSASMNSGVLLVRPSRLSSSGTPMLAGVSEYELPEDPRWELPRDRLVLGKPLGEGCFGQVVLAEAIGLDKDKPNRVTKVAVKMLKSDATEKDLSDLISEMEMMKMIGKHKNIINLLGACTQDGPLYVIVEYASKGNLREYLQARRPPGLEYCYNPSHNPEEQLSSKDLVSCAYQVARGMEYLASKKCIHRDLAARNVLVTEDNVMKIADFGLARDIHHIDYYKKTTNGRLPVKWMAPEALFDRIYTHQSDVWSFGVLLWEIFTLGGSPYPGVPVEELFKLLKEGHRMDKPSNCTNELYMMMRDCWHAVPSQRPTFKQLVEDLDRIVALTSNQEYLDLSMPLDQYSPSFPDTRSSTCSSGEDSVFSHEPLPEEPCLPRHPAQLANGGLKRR
Sequence of Vascular endothelial growth factor receptor 2 (Homo sapiens) (P35968 whole entry): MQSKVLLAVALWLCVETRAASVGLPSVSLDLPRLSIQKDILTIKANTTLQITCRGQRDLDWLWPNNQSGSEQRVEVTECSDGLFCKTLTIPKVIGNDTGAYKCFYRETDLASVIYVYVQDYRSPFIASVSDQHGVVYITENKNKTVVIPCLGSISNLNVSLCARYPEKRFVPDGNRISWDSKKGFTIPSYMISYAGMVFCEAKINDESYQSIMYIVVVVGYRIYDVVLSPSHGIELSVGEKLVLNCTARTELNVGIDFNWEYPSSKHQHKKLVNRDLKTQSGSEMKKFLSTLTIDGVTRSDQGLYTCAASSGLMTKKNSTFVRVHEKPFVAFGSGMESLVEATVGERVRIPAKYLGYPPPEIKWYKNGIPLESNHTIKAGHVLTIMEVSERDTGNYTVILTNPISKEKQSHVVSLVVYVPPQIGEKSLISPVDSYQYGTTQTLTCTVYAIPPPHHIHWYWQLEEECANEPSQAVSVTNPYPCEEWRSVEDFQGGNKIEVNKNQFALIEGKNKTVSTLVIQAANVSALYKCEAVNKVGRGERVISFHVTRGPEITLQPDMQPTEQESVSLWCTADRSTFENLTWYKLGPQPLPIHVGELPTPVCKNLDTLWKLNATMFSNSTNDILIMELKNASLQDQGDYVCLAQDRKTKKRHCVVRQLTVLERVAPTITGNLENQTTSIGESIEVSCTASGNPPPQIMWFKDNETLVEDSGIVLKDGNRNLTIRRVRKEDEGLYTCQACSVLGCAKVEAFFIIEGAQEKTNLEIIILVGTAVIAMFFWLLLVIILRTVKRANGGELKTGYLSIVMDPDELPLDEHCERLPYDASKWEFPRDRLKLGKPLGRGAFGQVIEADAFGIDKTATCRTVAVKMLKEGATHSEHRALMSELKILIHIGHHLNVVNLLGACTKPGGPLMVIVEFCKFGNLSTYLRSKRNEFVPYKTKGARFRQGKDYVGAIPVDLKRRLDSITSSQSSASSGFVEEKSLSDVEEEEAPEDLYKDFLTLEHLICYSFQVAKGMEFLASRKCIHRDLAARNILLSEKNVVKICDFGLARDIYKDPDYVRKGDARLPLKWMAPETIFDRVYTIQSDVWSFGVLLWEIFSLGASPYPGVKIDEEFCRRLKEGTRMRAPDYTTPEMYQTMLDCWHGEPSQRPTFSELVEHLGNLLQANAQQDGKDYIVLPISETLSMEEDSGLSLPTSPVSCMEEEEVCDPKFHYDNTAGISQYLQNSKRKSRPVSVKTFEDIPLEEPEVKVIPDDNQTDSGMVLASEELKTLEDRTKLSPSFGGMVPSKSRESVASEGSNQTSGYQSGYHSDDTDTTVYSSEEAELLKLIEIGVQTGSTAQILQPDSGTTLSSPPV
Sequence of Platelet-derived growth factor receptor beta (Homo sapiens) (P09619 whole entry): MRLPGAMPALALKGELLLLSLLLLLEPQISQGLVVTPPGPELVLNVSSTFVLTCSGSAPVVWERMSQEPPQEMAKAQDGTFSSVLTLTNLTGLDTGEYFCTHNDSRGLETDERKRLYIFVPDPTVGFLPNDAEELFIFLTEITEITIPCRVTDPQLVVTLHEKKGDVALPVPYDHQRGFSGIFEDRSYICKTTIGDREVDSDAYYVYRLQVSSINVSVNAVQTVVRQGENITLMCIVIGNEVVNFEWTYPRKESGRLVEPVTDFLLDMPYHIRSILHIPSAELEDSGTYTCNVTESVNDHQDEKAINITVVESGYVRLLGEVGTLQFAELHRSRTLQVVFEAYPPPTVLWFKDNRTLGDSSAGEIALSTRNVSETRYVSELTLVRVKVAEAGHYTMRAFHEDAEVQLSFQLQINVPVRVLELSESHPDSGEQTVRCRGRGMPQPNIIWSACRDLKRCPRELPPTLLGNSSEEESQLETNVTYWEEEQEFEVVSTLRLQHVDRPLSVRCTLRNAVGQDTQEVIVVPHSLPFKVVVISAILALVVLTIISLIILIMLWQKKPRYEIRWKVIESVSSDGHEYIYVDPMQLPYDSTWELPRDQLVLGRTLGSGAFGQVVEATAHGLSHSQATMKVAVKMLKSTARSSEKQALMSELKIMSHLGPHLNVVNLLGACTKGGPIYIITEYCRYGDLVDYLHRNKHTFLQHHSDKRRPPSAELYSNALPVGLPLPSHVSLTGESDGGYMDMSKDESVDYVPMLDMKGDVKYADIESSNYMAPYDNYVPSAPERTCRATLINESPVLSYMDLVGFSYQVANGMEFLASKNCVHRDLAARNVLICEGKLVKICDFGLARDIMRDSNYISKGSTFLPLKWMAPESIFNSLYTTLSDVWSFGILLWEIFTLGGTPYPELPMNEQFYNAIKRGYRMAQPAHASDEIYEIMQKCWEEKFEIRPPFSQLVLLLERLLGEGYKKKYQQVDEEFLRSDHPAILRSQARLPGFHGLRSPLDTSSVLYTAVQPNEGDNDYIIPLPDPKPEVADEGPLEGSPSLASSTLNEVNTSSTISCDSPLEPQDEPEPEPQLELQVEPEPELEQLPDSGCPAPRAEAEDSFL

SMILES | IC50 [2] [µM] | IC50 [3] [µM] | IC50 [4] [µM] | IC50 [6] [µM] | IC50 [7, 19] [µM] | other results
C#CCNC(=O)Nc1cccc(CNCc2ccccc2)c1 | 50 | 343 | 0.318 | 192 | – | Activity [1]: Active; Activity [5]: Non-toxic; IC50 ([7]; hela): Not Active
C#CCNC(=O)Nc1cccc(CNCc2ccc(OC(F)(F)F)cc2)c1 | – | 283 | – | – | 339 | –
C#CCNC(=O)Nc1cccc(CNCc2ccc(OC)cc2)c1 | – | 195 | – | – | 392 | –
COc1ccc(N(C(=O)N(C)C)c2nnc(-c3ccccc3)s2)cc1OC | – | – | – | – | – | IC50 [8]: 3 µM
C#CCNC(=O)Nc1cccc(COc2ccc(C(=O)OC)cc2)c1 | 100 | 74.9 | 0.215 | 78.2 | 12.3 | Ratio [9]: 6; inhibition at 6.25 µM [10]: 46.5%; inhibition [11]: inactive; EC50 [12]: 17.5 µM; inhibition [13]: inactive
C#CCNC(=O)Nc1cccc(CCl)c1 | 20 | 1.48 | 0.036 | 10.5 | 1.55 | Ratio [9]: 77; inhibition [14]: Active; inhibition [11]: inactive; inhibition of growth at 100 µM [15]: 86.9%; EC50 [12]: 0.26 µM; inhibition of growth at 100 µM [16]: 85.2%; inhibition [13]: inactive; inhibition at 0.025 µM [17]: 21.2%
CNC(=O)c1cc(Oc2ccc(NC(=O)Nc3ccc(Cl)c(C(F)(F)F)c3)cc2)ccn1 [SORAFENIB] | – | – | – | – | – | IC50 [18]: 2.5 µM
C#Cc1cccc(Nc2ncnc3cc(OCCOC)c(OCCOC)cc23)c1 [ERLOTINIB] | – | – | 0.055 | – | – | –
C#CCNC(=O)Nc1cccc(CNCc2ccc(C)cc2)c1 | – | 49.9 | – | – | 329 | –
COc1cccc2c1C(=O)c1c(O)c3c(c(O)c1C2=O)C[C@@](O)(C(=O)CO)C[C@@H]3O[C@H]1C[C@H](N)[C@H](O)[C@H](C)O1 [DOXORUBICIN] | – | – | – | – | 0.19 | –
